pEC50: −log10 of the molar value. The source made the active and inactive calls. The rule behind the calls is not given here.
Key:
Plasmodium falciparum [1] = assay: Antimalarial activity against tightly synchronized Plasmodium falciparum K1 assessed as parasite stage accumulation index at schizonts stages at 10 uM treated at 18 hrs post-invasion for continuous duration of 36 hrs by automated image mining based cytological profiling assay; assay type: functional
Summary of the method: (§1)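 Tightly synchronized cultures exposed to 10 µM final from 6 hpi (early ring), 18 hpi (late ring) or 30 hpi (mid-trophozoite) for a continuous 36 h. Erythrocytes stained with WGA-AlexaFluor 488, parasite nuclei with DAPI, functional mitochondria with Mitotracker Red CMXRos. Stages (early rings, late rings, trophozoites, schizonts) classified by nuclear spot number and size. Viable parasitaemia and stage accumulation index obtained by automated image analysis.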

Plasmodium falciparum [2] = assay: Antimalarial activity against tightly synchronized Plasmodium falciparum K1 assessed as parasite stage accumulation index at trophozoites stages at 10 uM treated at 30 hrs post-invasion for continuous duration of 36 hrs by automated image mining based cytological profiling assay; assay type: functional; summary of the method: as §1
Plasmodium falciparum [3] = assay: Antimalarial activity against tightly synchronized Plasmodium falciparum K1 assessed as parasite stage accumulation index at schizonts stages at 10 uM treated at 30 hrs post-invasion for continuous duration of 36 hrs by automated image mining based cytological profiling assay; assay type: functional; summary of the method: as §1
Plasmodium falciparum [4] = assay: Antimalarial activity against Plasmodium falciparum K1 by automated image mining based cytological profiling assay; assay type: functional, organism-based
Summary of the method: (§2)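 Parasite cultures in 384-well format, read by automated imaging. Infected erythrocytes detected by DAPI nuclear staining against WGA-AlexaFluor 488 host-cell stain, and viability by Mitotracker Red CMXRos. Total culture parasitaemia quantified. EC50 given as mean±SD of two independent experiments, each in duplicate.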

Plasmodium falciparum [5] = assay: Antimalarial activity against Plasmodium falciparum W2 by automated image mining based cytological profiling assay; assay type: functional, organism-based; summary of the method: as §2
Plasmodium falciparum [6] = assay: Antimalarial activity against Plasmodium falciparum HB3 by automated image mining based cytological profiling assay; assay type: functional; summary of the method: as §2
Plasmodium falciparum [7] = assay: Antimalarial activity against Plasmodium falciparum K1 assessed as reduction in parasite stage accumulation index at 10 uM treated at 42 hrs post-invasion for 24 hrs by automated image mining based cytological profiling assay; assay type: functional, organism-based
Summary of the method: (§3)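 Tightly synchronized cultures exposed from the 42 hpi mid-schizont point for 24 h to 10 µM final. Host cells stained with wheat germ agglutinin-AlexaFluor 488, parasite nuclei with DAPI and live-parasite mitochondria with Mitotracker Red CMXRos. Infected and viable parasitaemia and stage proportions quantified by automated image mining. Stage accumulation indices and parasitaemia reduction index derived.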

Plasmodium falciparum [8] = assay: Antimalarial activity against Plasmodium falciparum HB3 assessed as reduction in parasite stage accumulation index at 10 uM treated at 42 hrs post-invasion for 24 hrs by automated image mining based cytological profiling assay; assay type: functional; summary of the method: as §3
Plasmodium falciparum [9] = assay: Antimalarial activity against Plasmodium falciparum W2 assessed as reduction in parasite stage accumulation index at 10 uM treated at 42 hrs post-invasion for 24 hrs by automated image mining based cytological profiling assay; assay type: functional, organism-based; summary of the method: as §3
Plasmodium falciparum [10] = assay: Antimalarial activity against Plasmodium falciparum K1 assessed as increase in schizonts parasite stage accumulation index at 10 uM treated at 42 hrs post-invasion for 24 hrs by automated image mining based cytological profiling assay; assay type: functional, organism-based; summary of the method: as §3
Plasmodium falciparum [11] = assay: Antimalarial activity against Plasmodium falciparum HB3 assessed as increase in schizonts parasite stage accumulation index at 10 uM treated at 42 hrs post-invasion for 24 hrs by automated image mining based cytological profiling assay; assay type: functional; summary of the method: as §3
Plasmodium falciparum [12] = assay: Antimalarial activity against Plasmodium falciparum W2 assessed as increase in schizonts parasite stage accumulation index at 10 uM treated at 42 hrs post-invasion for 24 hrs by automated image mining based cytological profiling assay; assay type: functional, organism-based; summary of the method: as §3
Plasmodium falciparum [13] = assay: Antimalarial activity against tightly synchronized Plasmodium falciparum HB3 assessed as parasite stage accumulation index at late ring stages at 10 uM treated at 6 hrs post-invasion for continuous duration of 36 hrs by automated image mining based cytological profiling assay; assay type: functional; summary of the method: as §1
Plasmodium falciparum [14] = assay: Antimalarial activity against tightly synchronized Plasmodium falciparum HB3 assessed as parasite stage accumulation index at trophozoites stages at 10 uM treated at 6 hrs post-invasion for continuous duration of 36 hrs by automated image mining based cytological profiling assay; assay type: functional; summary of the method: as §1
Plasmodium falciparum [15] = assay: Antimalarial activity against tightly synchronized Plasmodium falciparum HB3 assessed as parasite stage accumulation index at schizonts stages at 10 uM treated at 6 hrs post-invasion for continuous duration of 36 hrs by automated image mining based cytological profiling assay; assay type: functional; summary of the method: as §1
Plasmodium falciparum [16] = assay: Antimalarial activity against tightly synchronized Plasmodium falciparum HB3 assessed as parasite stage accumulation index at late ring stages at 10 uM treated at 18 hrs post-invasion for continuous duration of 36 hrs by automated image mining based cytological profiling assay; assay type: functional; summary of the method: as §1
Plasmodium falciparum [17] = assay: Antimalarial activity against tightly synchronized Plasmodium falciparum HB3 assessed as parasite stage accumulation index at trophozoites stages at 10 uM treated at 18 hrs post-invasion for continuous duration of 36 hrs by automated image mining based cytological profiling assay; assay type: functional; summary of the method: as §1
Plasmodium falciparum [18] = assay: Antimalarial activity against tightly synchronized Plasmodium falciparum HB3 assessed as parasite stage accumulation index at schizonts stages at 10 uM treated at 18 hrs post-invasion for continuous duration of 36 hrs by automated image mining based cytological profiling assay; assay type: functional; summary of the method: as §1
Plasmodium falciparum [19] = assay: Antimalarial activity against tightly synchronized Plasmodium falciparum W2 assessed as parasite stage accumulation index at early ring stages at 10 uM treated at 6 hrs post-invasion for continuous duration of 36 hrs by automated image mining based cytological profiling assay; assay type: functional; summary of the method: as §1
Plasmodium falciparum [20] = assay: Antimalarial activity against tightly synchronized Plasmodium falciparum W2 assessed as parasite stage accumulation index at trophozoites stages at 10 uM treated at 6 hrs post-invasion for continuous duration of 36 hrs by automated image mining based cytological profiling assay; assay type: functional
Plasmodium falciparum [21] = assay: Antimalarial activity against tightly synchronized Plasmodium falciparum W2 assessed as parasite stage accumulation index at schizonts stages at 10 uM treated at 6 hrs post-invasion for continuous duration of 36 hrs by automated image mining based cytological profiling assay; assay type: functional; summary of the method: as §1
Plasmodium falciparum [22] = assay: Antimalarial activity against tightly synchronized Plasmodium falciparum W2 assessed as parasite stage accumulation index at late ring stages at 10 uM treated at 18 hrs post-invasion for continuous duration of 36 hrs by automated image mining based cytological profiling assay; assay type: functional; summary of the method: as §1
Plasmodium falciparum [23] = assay: Antimalarial activity against tightly synchronized Plasmodium falciparum W2 assessed as parasite stage accumulation index at trophozoites stages at 10 uM treated at 18 hrs post-invasion for continuous duration of 36 hrs by automated image mining based cytological profiling assay; assay type: functional
Plasmodium falciparum [24] = assay: Antimalarial activity against tightly synchronized Plasmodium falciparum W2 assessed as parasite stage accumulation index at trophozoites stages at 10 uM treated at 30 hrs post-invasion for continuous duration of 36 hrs by automated image mining based cytological profiling assay; assay type: functional; summary of the method: as §1
Plasmodium falciparum [25] = assay: Antimalarial activity against tightly synchronized Plasmodium falciparum W2 assessed as parasite stage accumulation index at schizonts stages at 10 uM treated at 30 hrs post-invasion for continuous duration of 36 hrs by automated image mining based cytological profiling assay; assay type: functional
Plasmodium falciparum [26] = assay: Antimalarial activity against tightly synchronized Plasmodium falciparum K1 assessed as parasite stage accumulation index at early ring stages at 10 uM treated at 6 hrs post-invasion for continuous duration of 36 hrs by automated image mining based cytological profiling assay; assay type: functional; summary of the method: as §1
Plasmodium falciparum [27] = assay: Antimalarial activity against tightly synchronized Plasmodium falciparum K1 assessed as parasite stage accumulation index at trophozoites stages at 10 uM treated at 6 hrs post-invasion for continuous duration of 36 hrs by automated image mining based cytological profiling assay; assay type: functional
Plasmodium falciparum [28] = assay: Antimalarial activity against tightly synchronized Plasmodium falciparum K1 assessed as parasite stage accumulation index at schizonts stages at 10 uM treated at 6 hrs post-invasion for continuous duration of 36 hrs by automated image mining based cytological profiling assay; assay type: functional; summary of the method: as §1
Plasmodium falciparum [29] = assay: Antimalarial activity against tightly synchronized Plasmodium falciparum K1 assessed as parasite stage accumulation index at late ring stages at 10 uM treated at 18 hrs post-invasion for continuous duration of 36 hrs by automated image mining based cytological profiling assay; assay type: functional; summary of the method: as §1
Plasmodium falciparum [30] = assay: Antimalarial activity against tightly synchronized Plasmodium falciparum K1 assessed as parasite stage accumulation index at trophozoites stages at 10 uM treated at 18 hrs post-invasion for continuous duration of 36 hrs by automated image mining based cytological profiling assay; assay type: functional; summary of the method: as §1

Structure (SMILES): C[C@@H]1CC[C@H]2[C@@H](C)C(=O)O[C@@H]3O[C@@]4(C)CC[C@@H]1[C@]32OO4 [ARTEMISININ]
- Activity (Plasmodium falciparum [1]): 0.26
- Activity (Plasmodium falciparum [2]): 1.09
- Activity (Plasmodium falciparum [3]): 0.31
- pEC50 (Plasmodium falciparum [4]): 8.52
- pEC50 (Plasmodium falciparum [5]): 7.96
- pEC50 (Plasmodium falciparum [6]): 7.74
- inhibition (Plasmodium falciparum [7]): Active
- inhibition (Plasmodium falciparum [8]): Active
- inhibition (Plasmodium falciparum [9]): Active
- inhibition (Plasmodium falciparum [10]): Active
- inhibition (Plasmodium falciparum [11]): Active
- inhibition (Plasmodium falciparum [12]): Active
- Activity (Plasmodium falciparum [13]): 3.53
- Activity (Plasmodium falciparum [14]): 0.37
- Activity (Plasmodium falciparum [15]): 0.11
- Activity (Plasmodium falciparum [16]): 4.4
- Activity (Plasmodium falciparum [17]): 1.06
- Activity (Plasmodium falciparum [18]): 0.47
- Activity (Plasmodium falciparum [19]): 2.06
- Activity (Plasmodium falciparum [20]): 0.81
- Activity (Plasmodium falciparum [21]): 0.47
- Activity (Plasmodium falciparum [22]): 2.01
- Activity (Plasmodium falciparum [23]): 1.06
- Activity (Plasmodium falciparum [24]): 1.51
- Activity (Plasmodium falciparum [25]): 1.05
- Activity (Plasmodium falciparum [26]): 1.96
- Activity (Plasmodium falciparum [27]): 0.51
- Activity (Plasmodium falciparum [28]): 0.17
- Activity (Plasmodium falciparum [29]): 2.52
- Activity (Plasmodium falciparum [30]): 0.7
